Measurements as given in ChEMBL document CHEMBL1126043, “Novel thiazolidine-2,4-diones as potent euglycemic agents” (1992).

Legend:
Mus musculus [1] = experiment: In vivo euglycemic activity of the compound (administered by oral gavage) in C57/6J-ob/ob mice is measured by normalization of blood glucose levels at a dose of 0.1(mg/kg); assay type: functional
Summary of the method: (§1)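 Mice bled from retro-orbital sinus into tubes with 2% sodium heparin for baseline glucose, then dosed by oral gavage once daily for 4 days in 0.25% (w/v) methylcellulose in water, no pH adjustment (0.1 mL per 20 g). Bled 24 h after fourth dose. Samples centrifuged 2 min at 10000g. Plasma glucose measured by hexokinase UV method. Results scaled to vehicle (0%) and ciglitazone 50 mg/kg (100%).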

Mus musculus [2] = experiment: In vivo euglycemic activity (administered by oral gavage) in C57/6J-ob/ob mice by normalization of blood glucose levels at a dose of 0.5 mg/kg.; assay type: functional; summary of the method: as §1
Mus musculus [3] = experiment: In vivo euglycemic activity (administered by oral gavage) in C57/6J-ob/ob mice by normalization of blood glucose levels at a dose of 1 mg/kg.; assay type: functional; summary of the method: as §1
Mus musculus [4] = experiment: In vivo euglycemic activity of the compound (administered by oral gavage) in C57/6J-ob/ob mice is measured by normalization of blood glucose levels at a dose of 2.5(mg/kg); assay type: functional; summary of the method: as §1
Mus musculus [5] = experiment: In vivo euglycemic activity of the compound (administered by oral gavage) in C57/6J-ob/ob mice is measured by normalization of blood glucose levels at a dose of 0.25(mg/kg); assay type: functional; summary of the method: as §1
Mus musculus [6] = experiment: In vivo euglycemic activity of the compound (administered by oral gavage) in C57/6J-ob/ob mice is measured by normalization of blood glucose levels at a dose of 10(mg/kg).; assay type: functional; summary of the method: as §1
Mus musculus [7] = experiment: In vivo euglycemic activity of the compound (administered by oral gavage) in C57/6J-ob/ob mice is measured by normalization of blood glucose levels at a dose of 25(mg/kg); assay type: functional; summary of the method: as §1
Mus musculus [8] = experiment: In vivo euglycemic activity (administered by oral gavage) in C57/6J-ob/ob mice measured by normalization of blood glucose levels at a dose of 5 mg/kg.; assay type: functional
Mus musculus [9] = experiment: In vivo euglycemic activity (administered by oral gavage) in C57/6J-ob/ob mice by normalization of blood glucose levels at a dose of 10 mg/kg.; assay type: functional; summary of the method: as §1
Mus musculus [10] = experiment: In vivo euglycemic activity of the compound (administered by oral gavage) in C57/6J-ob/ob mice is measured by normalization of blood glucose levels at a dose of 50(mg/kg); assay type: functional
Mus musculus [11] = experiment: In vivo euglycemic activity of the compound (administered by oral gavage) in C57/6J-ob/ob mice is measured by normalization of blood glucose levels at a dose of 0.05(mg/kg); assay type: functional; summary of the method: as §1
Mus musculus [12] = experiment: In vivo euglycemic activity of the compound (administered by oral gavage) in C57/6J-ob/ob mice is measured by normalization of blood glucose levels at a dose of 1(mg/kg).; assay type: functional; summary of the method: as §1
Mus musculus [13] = experiment: In vivo euglycemic activity of the compound (administered by oral gavage) in C57/6J-ob/ob mice is measured by normalization of blood glucose levels at a dose of 5(mg/kg)

| Structure (SMILES) | Normalization (Mus musculus [2]) [%] | Normalization (Mus musculus [5]) [%] | Normalization (Mus musculus [7]) [%] | Normalization (Mus musculus [8]) [%] | Normalization (Mus musculus [9]) [%] | other results |
| --- | --- | --- | --- | --- | --- | --- |
| Cc1oc(-c2ccccc2)nc1CCC(=O)c1ccc(/C=C2\SC(=O)NC2=O)cc1 | 81 |  |  |  |  | Normalization (Mus musculus [1]): 43%; Normalization (Mus musculus [3]): 84% |
| Cc1ccc(-c2nc(C/C=C/c3ccc(CC4SC(=O)NC4=O)s3)c(C)o2)cc1 (stereo not given) | 73 | 64 |  |  |  | Normalization (Mus musculus [4]): 90%; Normalization (Mus musculus [3]): 98% |
| O=C1NC(=O)C(Cc2ccc(C(=O)COc3ccccc3)cc2)S1 (stereo not given) |  |  |  |  |  | Normalization (Mus musculus [6]): 7% |
| Cc1oc(-c2ccc(C(F)(F)F)cc2)nc1CCC(=O)c1ccc(CC2SC(=O)NC2=O)cc1 (stereo not given) | 69 | 81 |  |  |  | Normalization (Mus musculus [1]): 88%; Normalization (Mus musculus [3]): 86% |
| O=C1NC(=O)C(Cc2ccc(C(=O)/C=C/c3ccccc3)cc2)S1 (stereo not given) |  |  | 99 | 23 | 65 |  |
| CC1(COc2ccc(CC3SC(=O)NC3=O)cc2)CCCCC1 (stereo not given) [CIGLITAZONE] |  |  |  |  |  | Normalization (Mus musculus [10]): 100% |
| Cc1oc(-c2ccccc2)nc1CCC(=O)c1ccc(CC2SC(=O)NC2=O)cc1 (stereo not given) [DARGLITAZONE] | 97 | 88 |  | 100 | 100 | Normalization (Mus musculus [4]): 88%; Normalization (Mus musculus [1]): 83%; Normalization (Mus musculus [3]): 100% |
| O=C1NC(=O)C(Cc2ccc3c(c2)CCC(Cc2ccccc2)O3)S1 (stereo not given) |  |  | 91 | 48 | 70 |  |
| O=C1NC(=O)C(Cc2ccc(C(=O)/C=C/c3ccc(-c4ccccc4)cc3)cc2)S1 (stereo not given) |  |  | 65 |  | 56 |  |
| O=C1NC(=O)C(Cc2ccc(C(=O)/C=C/c3ccccc3O)cc2)S1 (stereo not given) |  |  | 0 |  |  |  |
| Cc1oc(-c2ccccc2)nc1CCC(O)c1ccc(CC2SC(=O)NC2=O)cc1 (stereo not given) | 100 | 85 |  |  |  | Normalization (Mus musculus [11]): 72%; Normalization (Mus musculus [1]): 93% |
| COc1c(C)cc(-c2nc(CCC(=O)c3ccc(CC4SC(=O)NC4=O)cc3)c(C)o2)cc1C (stereo not given) | 100 |  |  |  |  | Normalization (Mus musculus [1]): 75%; Normalization (Mus musculus [3]): 100% |
| Cc1ccc(-c2nc(CCC(=O)c3ccc(CC4SC(=O)NC4=O)cc3)c(C)o2)o1 (stereo not given) | 68 | 87 |  |  |  | Normalization (Mus musculus [1]): 47% |
| Cc1oc(-c2ccccc2)nc1C/C=C/c1ccc(CC2SC(=O)NC2=O)cc1 (stereo not given) | 84 | 74 |  |  |  | Normalization (Mus musculus [1]): 29% |
| Cc1oc(-c2ccccc2)nc1CCC(=O)c1ccc(CC2SC(=O)NC2=O)s1 (stereo not given) |  |  |  | 100 |  | Normalization (Mus musculus [4]): 99%; Normalization (Mus musculus [3]): 37% |
| Cc1ccc(-c2nc(CCC(=O)c3ccc(CC4SC(=O)NC4=O)cc3)co2)cc1 (stereo not given) | 0 | 15 |  |  |  |  |
| O=C1NC(=O)C(Cc2ccc(C(=O)CCc3ccccc3)cc2)S1 (stereo not given) |  |  | 93 | 53 | 81 |  |
| Cc1ccc(-c2nc(CCC(=O)c3ccc(CC4SC(=O)NC4=O)cc3)c(C)o2)cc1 (stereo not given) | 47 | 15 |  |  |  | Normalization (Mus musculus [12]): 47% |
| O=C1NC(=O)C(Cc2ccc(C(=O)CCc3coc(-c4ccccc4)n3)cc2)S1 (stereo not given) | 30 | 52 |  |  |  |  |
| COc1ccccc1/C=C/C(=O)c1ccc(CC2SC(=O)NC2=O)cc1 (stereo not given) |  |  |  |  | 66 | Normalization (Mus musculus [13]): 50% |
| Cc1oc(-c2cccs2)nc1CCC(=O)c1ccc(CC2SC(=O)NC2=O)cc1 (stereo not given) | 71 | 27 |  |  |  | Normalization (Mus musculus [3]): 84% |
| O=C1NC(=O)C(Cc2ccc(CCCc3ccccc3)cc2)S1 (stereo not given) |  |  | 73 | 46 | 77 |  |
| O=C1NC(=O)C(Cc2ccc(C(=O)/C=C/c3ccc(OCc4ccccc4)cc3)cc2)S1 (stereo not given) |  |  | 96 | 64 | 57 |  |
| O=C1NC(=O)C(Cc2ccc3c(c2)CCC(Cc2ccccc2)C3=O)S1 (stereo not given) |  |  | 47 | 39 | 54 |  |
| COCc1ccc(/C=C/C(=O)c2ccc(CC3SC(=O)NC3=O)cc2)cc1 (stereo not given) |  |  | 0 |  |  |  |
